Where two headings read alike, the source gives them in different places.
Tests used:
[1] = system: MCF-7 (human breast adenocarcinoma); assay: Cell viability in treated cell lines; type: cell-based; details: MCF7, 72 h
Outline: (§1)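 Cells were kept in RPMI 1640 with 10% FCS and penicillin/streptomycin at 37 °C, 5% CO2. They were seeded at 6000 cells/well, held 24 h, then given test compound at 0, 15.62, 31.25, 62.5, 125, 250, 500 and 1000 […] for 72 h. MTT (5 mg/mL) was added for 4 h, formazan dissolved in DMSO, and A570 read. Treatment was done in triplicate. EC50 came from sigmoidal variable-slope nonlinear regression of % growth inhibition.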

MCF-7 cells [2] = assay: Late apoptosis study; type: cell-based, human; details: treated at EC50 of 72 h, 36 h incubation
Outline: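 MCF-7 cells were seeded at 2 × 10^4 on chamber slides and held 24 h at 37 °C, then exposed to test compound for 36 h; untreated cells served as control. Cells were fixed in 4% paraformaldehyde/PBS (pH 7.4) for 25 min at 4 °C and permeabilised with 0.2% Triton X-100 for 5 min. DNA ends were labelled with rTdT/nucleotide mix at 37 °C in the dark. Diluted SSC was added, and nuclei were counterstained with PI (1 μg/mL, 15 min, RT). FITC signal was imaged by high-content microscopy.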

urease [3] = target: T1, urease (Canavalia ensiformis, UniProt P07374); assay: Urease inhibitory assay; type: biochemical
T1 sequence (P07374 whole entry, looked up): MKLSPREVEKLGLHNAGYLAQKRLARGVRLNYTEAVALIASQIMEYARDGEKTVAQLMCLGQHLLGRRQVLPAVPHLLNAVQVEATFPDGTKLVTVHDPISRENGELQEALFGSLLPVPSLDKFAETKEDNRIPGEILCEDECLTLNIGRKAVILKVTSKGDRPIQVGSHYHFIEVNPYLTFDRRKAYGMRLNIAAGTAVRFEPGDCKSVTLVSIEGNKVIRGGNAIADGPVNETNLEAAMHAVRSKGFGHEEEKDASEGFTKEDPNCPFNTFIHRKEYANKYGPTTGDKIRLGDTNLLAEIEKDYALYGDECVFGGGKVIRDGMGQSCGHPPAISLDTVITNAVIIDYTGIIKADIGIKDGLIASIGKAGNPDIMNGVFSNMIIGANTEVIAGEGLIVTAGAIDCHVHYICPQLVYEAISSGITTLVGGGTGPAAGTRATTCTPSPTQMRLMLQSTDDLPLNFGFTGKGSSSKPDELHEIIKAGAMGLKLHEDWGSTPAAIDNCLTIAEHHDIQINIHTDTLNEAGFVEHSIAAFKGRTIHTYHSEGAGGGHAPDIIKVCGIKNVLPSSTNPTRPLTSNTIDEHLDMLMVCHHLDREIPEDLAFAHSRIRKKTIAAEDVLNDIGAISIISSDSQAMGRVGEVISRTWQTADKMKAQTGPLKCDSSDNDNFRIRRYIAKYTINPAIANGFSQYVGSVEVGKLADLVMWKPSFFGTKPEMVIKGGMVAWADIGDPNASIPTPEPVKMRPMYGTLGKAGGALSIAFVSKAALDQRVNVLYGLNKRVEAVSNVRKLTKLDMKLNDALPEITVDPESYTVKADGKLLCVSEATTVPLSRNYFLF
Outline: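 Urease in pH 8.2 buffer (0.01 M K2HPO4·3H2O, 1 mM EDTA, 0.01 M LiCl) with 100 mM urea, incubated 15 min at 30 °C with test compound added from a 1 mM solution. Ammonia detected by indophenol: alkali (0.5% NaOH, 0.1% active chloride NaOCl) plus phenol reagent (1% phenol, 0.005% nitroprusside). A630 read after 50 min as change per min; triplicate; acetohydroxamic acid standard; % inhibition.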

HeLa (cervical cancer) = assay: Cell viability in treated cell lines; type: cell-based; details: Homo sapiens, 72 h, read-out: EC50 HeLa
Outline: as §1

urease [4] = target: T1, urease; assay: Kinetic study of urease inhibition; type: biochemical
MCF-7 cells [5] = assay: Early apoptosis study; type: cell-based, human; details: treated at EC50 of 72 h for 6 and 9 h
Outline: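 MCF-7 cells were seeded at 10,000 cells/well and held 24 h at 37 °C. The medium was replaced with test compound, alongside a positive control and an untreated control, for 6 and 9 h. Cells were stained with Annexin V-FITC (green) and PI (red) in binding buffer for 10 min at 37 °C. They were imaged by widefield high-content imaging to score early versus late apoptosis and necrosis.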

Q: Which results are given for CCCCCOC(=O)Nc1nc(=O)n([C@@H]2O[C@H](C)[C@@H](O)[C@H]2O)cc1F [CP, capecitabine, reference compound]?
A: EC50 ([1]; read-out: EC50 on MCF-7): 980 µM; DNA fragmentation (TUNEL, green stain of nuclei) (MCF-7 cells [2]): green-stained nuclei were observed

Q: What does the source list for Oc1ccccc1C1=NN(c2ccccc2)C(c2ccc(Br)cc2)C1 (stereo not shown) [Compound 2c, 1-Phenyl-3(2-hydroxy-phenyl)-5-(4-bromo-phenyl)-2-pyrazoline]?
A: IC50 (urease [3]): 12.6 ± 0.43 µM; EC50 ([1]; read-out: EC50 MCF-7): > 500 µM; EC50 (HeLa (cervical cancer)): > 500 µM

Q: COc1cc(C2CC(c3ccccc3O)=NN2c2ccccc2)cc(OC)c1OC (stereo not shown) [Compound 2d, 1-Phenyl-3(2-hydroxy-phenyl)-5-(3,4,5-trimethoxyphenyl)-2-pyrazoline] was tested. Which IC50 (urease [3]) did it give?
A: 13.3 ± 0.25 µM

Q: And the EC50 ([1]; read-out: EC50 MCF-7)?
A: > 500 µM

Q: And the EC50 (HeLa (cervical cancer))?
A: > 500 µM

Q: Which IC50 (urease [3]) does the source give for COc1ccc(C2CC(c3ccccc3O)=NN2c2ccccc2)cc1 (stereo not shown) [Compound 2e, 1-Phenyl-3(2-hydroxy-phenyl)-5-(4-methoxyphenyl)-2-pyrazoline] here?
A: 15.4 ± 0.38 µM

Q: What about the EC50 ([1]; read-out: EC50 MCF-7) of the same compound?
A: > 500 µM

Q: And the EC50 (HeLa (cervical cancer))?
A: > 500 µM

Q: Which results are given for COc1ccc(C2CC(c3ccccc3O)=NN2c2ccccc2)cc1OC (stereo not shown) [Compound 2g, 1-Phenyl-3(2-hydroxy-phenyl)-5-(3,4-dimethoxyphenyl)-2-pyrazoline]?
A: IC50 (urease [3]): 9.13 ± 0.25 µM; Ki (urease [4]): 19.1 µM; mode of inhibition (urease [4]; urease): competitive inhibition; Vmax (urease [4]; urease, at a 20 μM inhibitor concentration): 5.76 µM/min; EC50 ([1]; read-out: EC50 MCF-7): > 500 µM; EC50 (HeLa (cervical cancer)): > 500 µM

Q: With O=C(O)c1ccc(C2CC(c3ccccc3O)=NN2c2ccccc2)cc1 (stereo not shown) [Compound 2h, 1-Phenyl-3(2-hydroxy-phenyl)-5-(4-carboxyphenyl)-2-pyrazoline] as the compound, how does the IC50 (urease [3]) read?
A: 11.3 ± 0.51 µM

Q: And the EC50 ([1]; read-out: EC50 MCF-7)?
A: > 500 µM

Q: What about the EC50 (HeLa (cervical cancer)) of the same compound?
A: > 500 µM

Q: What does the source list for CC(=O)Nc1ccc(C2CC(c3ccccc3O)=NN2c2ccccc2)cc1 (stereo not shown) [Compound 2j, 1-Phenyl-3(2-hydroxy-phenyl)-5-(4-acetamidophenyl)-2-pyrazoline]?
A: IC50 (urease [3]): 13.7 ± 0.47 µM; EC50 ([1]; read-out: EC50 MCF-7): > 500 µM; EC50 (HeLa (cervical cancer)): > 500 µM

Q: Which “urease IC50 ± SEM” value (urease [3]; pH 8.2, 30 °C, 100 mM urea) does the source give for Oc1ccccc1C1=NN(c2ccccc2)C(c2ccccc2)C1 (stereo not shown) [Compound 2l, 1-Phenyl-3(2-hydroxy-phenyl)-5-phenyl-2-pyrazoline] here?
A: NA* ^a

Q: What about the EC50 ([1]; read-out: EC50 MCF-7) of the same compound?
A: 120 ± 0.1 µM

Q: And the EC50 (HeLa (cervical cancer))?
A: 510 µM

Q: And the “mode of MCF-7 cell death (Annexin V-FITC/PI staining)” value (MCF-7 cells [5])?
A: induce early apoptosis

Q: What about the “DNA fragmentation (TUNEL, green stain of nuclei)” value (MCF-7 cells [2]) of the same compound?
A: morphologically detectable (green)

Q: For Cc1ccc(C2CC(c3ccccc3O)=NN2c2ccccc2)c(C)c1 (stereo not shown) [Compound 2p, 1-Phenyl-3(2-hydroxy-phenyl)-5(2,4-dimethyl-phenyl)-2-pyrazoline], which IC50 (urease [3]) is on record?
A: 12.2 ± 0.38 µM

Q: And the EC50 ([1]; read-out: EC50 MCF-7)?
A: > 500 µM

Q: What about the EC50 (HeLa (cervical cancer)) of the same compound?
A: > 500 µM

From article PMC8811919 (ACS Omega, 2022)
